Source: ChEMBL document CHEMBL5303300, “EUbOPEN Chemogenomics Library - Multiplex” (2023)
Where “and” joins values, the source holds several entries; their conditions need not be identical. Equal values may be shown once.

Key:
U2OS = assay: Multiplex assay against U2OS; type: toxicity, cell-based; conditions: human, number of replicates 2
In short: (§1)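 Live cells carried four stains from seeding: Hoechst33342, BioTracker Green Microtubule Cytoskeleton Dye, MitoTracker Red and Annexin V Alexa Fluor 680. They were imaged on a CQ1 microscope at 37°C and 5% CO2 after compound addition. Using CellPathfinder machine-learning gating, cells were split into Hoechst high-intensity objects or normal cells, normal cells into healthy, pyknosed or fragmented nuclei, and pyknosed cells into mitotic or apoptotic; tubulin, mitochondrial-mass and membrane-permeability phenotypes are per cents of healthy-nucleus cells.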

HEK-293T = assay: Multiplex assay against HEK293T; type: toxicity, cell-based; conditions: human, number of replicates 2; in short: as §1
[1] = 24 h, 10 µM, compound concentration 10 uM
[2] = 48 h, 1 µM, compound concentration 1 uM
[3] = 48 h, 10 µM, compound concentration 10 uM
[4] = 12 h, 1 µM, compound concentration 1 uM
[5] = 12 h, 10 µM, compound concentration 10 uM
[6] = 24 h, 1 µM, compound concentration 1 uM

In the case of `CCC(=O)O[C@@H](OP(=O)(CCCCc1ccccc1)CC(=O)N1C[C@H](C2CCCCC2)C[C@H]1C(=O)[O-])C(C)C.[Na+]` (stereo partly specified), the “Population Fragmented Nuclei (%)” value (U2OS; [1]) was 4%, the “Population Healthy Nuclei (%)” value (U2OS; [1]) was 71% and 87% and the “Population Hoechst High Intensity Objects (%)” value (U2OS; [1]) was 0%. For the same compound, the “Population Membrane Permeable-Phenotype (%)” value (U2OS; [1]) was 6% and 1%, the “Population Mitochondria Different-Phenotype (%)” value (U2OS; [1]) was 0% and the “Population Mitotic Cells (%)” value (U2OS; [1]) was 20% and 58%. For the same compound, the “Population Normal (%)” value (U2OS; [1]) was 100% and 99%, the “Population Pyknosed Nuclei (%)” value (U2OS; [1]) was 23% and 8% and the “Population Tubulin-Different-Phenotype (%)” value (U2OS; [1]) was 80% and 83%. For the same compound, the “Population Apoptotic (%)” value (U2OS; [2]) was 50% and 84%, the “Population Healthy Nuclei (%)” value (U2OS; [2]) was 72% and 90% and the “Population Hoechst High Intensity Objects (%)” value (U2OS; [2]) was 0%. For the same compound, the “Population Membrane Permeable-Phenotype (%)” value (U2OS; [2]) was 0% and 1%, the “Population Mitochondria Different-Phenotype (%)” value (U2OS; [2]) was 0% and the “Population Normal (%)” value (U2OS; [2]) was 100% and 99%. For the same compound, the “Population Pyknosed Nuclei (%)” value (U2OS; [2]) was 10% and 6%, the “Population Tubulin-Different-Phenotype (%)” value (U2OS; [2]) was 87% and 85% and the “Population Apoptotic (%)” value (U2OS; [3]) was 75% and 46%. For the same compound, the “Population Healthy Nuclei (%)” value (U2OS; [3]) was 64% and 92%, the “Population Hoechst High Intensity Objects (%)” value (U2OS; [3]) was 0% and the “Population Membrane Permeable-Phenotype (%)” value (U2OS; [3]) was 4% and 0%. For the same compound, the “Population Mitochondria Different-Phenotype (%)” value (U2OS; [3]) was 0%, the “Population Mitotic Cells (%)” value (U2OS; [3]) was 25% and 53% and the “Population Normal (%)” value (U2OS; [3]) was 100%. For the same compound, the “Population Tubulin-Different-Phenotype (%)” value (U2OS; [3]) was 70% and 85%, the “Population Apoptotic (%)” value (HEK-293T; [4]) was 44% and 35% and the “Population Fragmented Nuclei (%)” value (HEK-293T; [4]) was 2% and 1%. The “Population Healthy Nuclei (%)” value (HEK-293T; [4]) was 86% and 85%, the “Population Hoechst High Intensity Objects (%)” value (HEK-293T; [4]) was 5% and 6% and the “Population Membrane Permeable-Phenotype (%)” value (HEK-293T; [4]) was 3%. The “Population Mitochondria Different-Phenotype (%)” value (HEK-293T; [4]) was 17% and 15%, the “Population Mitotic Cells (%)” value (HEK-293T; [4]) was 55% and 64% and the “Population Normal (%)” value (HEK-293T; [4]) was 94% and 93%. The “Population Pyknosed Nuclei (%)” value (HEK-293T; [4]) was 11% and 12%, the “Population Tubulin-Different-Phenotype (%)” value (HEK-293T; [4]) was 46% and 44% and the “Total Cell Count” value (HEK-293T; [4]) was 721 and 624. For the same compound, the “Population Apoptotic (%)” value (HEK-293T; [5]) was 28% and 35%, the “Population Fragmented Nuclei (%)” value (HEK-293T; [5]) was 2% and 3% and the “Population Healthy Nuclei (%)” value (HEK-293T; [5]) was 84% and 86%. For the same compound, the “Population Hoechst High Intensity Objects (%)” value (HEK-293T; [5]) was 5% and 6%, the “Population Membrane Permeable-Phenotype (%)” value (HEK-293T; [5]) was 1% and 3% and the “Population Mitochondria Different-Phenotype (%)” value (HEK-293T; [5]) was 13%. The “Population Mitotic Cells (%)” value (HEK-293T; [5]) was 71% and 64%, the “Population Normal (%)” value (HEK-293T; [5]) was 94% and 93% and the “Population Pyknosed Nuclei (%)” value (HEK-293T; [5]) was 12% and 10%. The “Population Tubulin-Different-Phenotype (%)” value (HEK-293T; [5]) was 51% and 50%, the “Total Cell Count” value (HEK-293T; [5]) was 743 and 727 and the “Population Apoptotic (%)” value (HEK-293T; [6]) was 40% and 41%. The “Population Fragmented Nuclei (%)” value (HEK-293T; [6]) was 5% and 3%, the “Population Healthy Nuclei (%)” value (HEK-293T; [6]) was 86% and 88% and the “Population Hoechst High Intensity Objects (%)” value (HEK-293T; [6]) was 7% and 8%. For the same compound, the “Population Membrane Permeable-Phenotype (%)” value (HEK-293T; [6]) was 3%, the “Population Mitochondria Different-Phenotype (%)” value (HEK-293T; [6]) was 4% and 5% and the “Population Mitotic Cells (%)” value (HEK-293T; [6]) was 59% and 58%. For the same compound, the “Population Normal (%)” value (HEK-293T; [6]) was 92% and 91%, the “Population Pyknosed Nuclei (%)” value (HEK-293T; [6]) was 7% and 8% and the “Population Tubulin-Different-Phenotype (%)” value (HEK-293T; [6]) was 26% and 30%. For the same compound, the “Total Cell Count” value (HEK-293T; [6]) was 1141 and 899, the “Population Apoptotic (%)” value (HEK-293T; [1]) was 18% and 31% and the “Population Fragmented Nuclei (%)” value (HEK-293T; [1]) was 3% and 4%. The “Population Healthy Nuclei (%)” value (HEK-293T; [1]) was 89% and 88%, the “Population Hoechst High Intensity Objects (%)” value (HEK-293T; [1]) was 6% and 9% and the “Population Membrane Permeable-Phenotype (%)” value (HEK-293T; [1]) was 3% and 2%. For the same compound, the “Population Mitochondria Different-Phenotype (%)” value (HEK-293T; [1]) was 2% and 3%, the “Population Mitotic Cells (%)” value (HEK-293T; [1]) was 81% and 68% and the “Population Normal (%)” value (HEK-293T; [1]) was 93% and 90%. For the same compound, the “Population Pyknosed Nuclei (%)” value (HEK-293T; [1]) was 7% and 6%, the “Population Tubulin-Different-Phenotype (%)” value (HEK-293T; [1]) was 28% and 31% and the “Total Cell Count” value (HEK-293T; [1]) was 1219 and 1091. The “Population Apoptotic (%)” value (HEK-293T; [2]) was 22% and 18%, the “Population Fragmented Nuclei (%)” value (HEK-293T; [2]) was 12% and 7% and the “Population Healthy Nuclei (%)” value (HEK-293T; [2]) was 84% and 88%. For the same compound, the “Population Hoechst High Intensity Objects (%)” value (HEK-293T; [2]) was 9% and 11%, the “Population Membrane Permeable-Phenotype (%)” value (HEK-293T; [2]) was 5% and 4% and the “Population Mitochondria Different-Phenotype (%)” value (HEK-293T; [2]) was 0% and 1%. For the same compound, the “Population Mitotic Cells (%)” value (HEK-293T; [2]) was 77% and 81%, the “Population Normal (%)” value (HEK-293T; [2]) was 90% and 88% and the “Population Pyknosed Nuclei (%)” value (HEK-293T; [2]) was 2% and 3%. The “Population Tubulin-Different-Phenotype (%)” value (HEK-293T; [2]) was 10% and 14%, the “Total Cell Count” value (HEK-293T; [2]) was 2926 and 1957 and the “Population Apoptotic (%)” value (HEK-293T; [3]) was 5% and 13%. The “Population Fragmented Nuclei (%)” value (HEK-293T; [3]) was 14% and 8%, the “Population Healthy Nuclei (%)” value (HEK-293T; [3]) was 82% and 87% and the “Population Hoechst High Intensity Objects (%)” value (HEK-293T; [3]) was 10% and 11%. The “Population Membrane Permeable-Phenotype (%)” value (HEK-293T; [3]) was 4% and 3%, the “Population Mitochondria Different-Phenotype (%)” value (HEK-293T; [3]) was 0% and the “Population Mitotic Cells (%)” value (HEK-293T; [3]) was 94% and 86%. The “Population Normal (%)” value (HEK-293T; [3]) was 89% and 88%, the “Population Pyknosed Nuclei (%)” value (HEK-293T; [3]) was 2% and 4% and the “Population Tubulin-Different-Phenotype (%)” value (HEK-293T; [3]) was 12% and 17%. For the same compound, the “Total Cell Count” value (HEK-293T; [3]) was 3198 and 2304.
